The results in this text go back to ChEMBL document CHEMBL5500387, “Design, synthesis of combretastatin A-4 piperazine derivatives as potential antitumor agents by inhibiting tubulin polymerization and inducing autophagy in HCT116 cells” (Eur J Med Chem, 2024).

As usually defined, the IC50 is the concentration that gives 50% inhibition. By logD is commonly meant lipophilicity at a set pH, counting ionised and neutral species. High values mean a more lipophilic compound, low ones a more hydrophilic compound.

One data set relates to HCT-116. The data set is described as follows: Cytotoxicity against human HCT-116 cells assessed as inhibition of cell proliferation measured after 72 hrs by CCK-8 assay. In kind it is functional, cell-based. To be noted: HCT-116, 72 h. In short, it runs like this:
(§1)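 Cells seeded at 2×10^3 per well and grown overnight in 10% FBS medium: HCT116 in McCoy's 5A, A549 and AGS in F-12K, SK-MES-1 in DMEM. Compounds added at varied concentrations with 0.1% DMSO control, 72 h at 37 °C. 10% CCK-8 for 2 h, then A450 read. Survival = (As−Ab)/(Ac−Ab)×100%. IC50 from curve fitting.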

For a further data set, the system named is A549. The data set can be described thus: Cytotoxicity against human A549 cells assessed as inhibition of cell proliferation measured after 72 hrs by CCK-8 assay. In kind it is functional, cell-based. To be noted: A549, 72 h. In short, it runs like this:
as §1
On the technique in general: Tetrazolium assays rely on reduction of a dye to a coloured formazan, in cell work by metabolically active cells.

The test system of another data set is SK-MES-1. The data set is described as follows: Cytotoxicity against human SK-MES-1 cells assessed as inhibition of cell proliferation measured after 72 hrs by CCK-8 assay. Type of data set: functional, cell-based. To be noted: SK-MES-1, 72 h. In a few lines: as §1
In the next data set the test system is AGS. The data set is described as follows: Cytotoxicity against human AGS cells assessed as inhibition of cell proliferation measured after 72 hrs by CCK-8 assay. Type of data set: functional, cell-based. In a few lines: as §1
A short description of data set [1]: Octanol-water partition coefficient, log P of the compound at pH 7.4 at 4 mg measured after 24 hrs by liquid chromatography. In kind it is physicochemical. In short, it runs like this: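 4 mg of compound was dissolved in 1 mL water-saturated n-octanol and held 24 h at room temperature, then centrifuged. The supernatant was mixed with an equal volume of octanol-saturated water, stood 24 h, centrifuged and the phases separated. Phase concentrations were measured by LC standard curves. log P = log(C_octanol/C_water). At least three independent runs.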

Data set [2] can be described thus: Cytotoxicity against human NCM460 cells assessed as inhibition of cell proliferation measured after 72 hrs by CCK-8 assay. In kind it is toxicity, cell-based. In a few lines:
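NCM460 normal colonic epithelial cells seeded at 2×10^3 cells/well and grown overnight in RPMI-1640 with 10% FBS. Compounds added at a range of concentrations, 0.1% DMSO as negative control, 72 h at 37 °C. Read-out by CCK-8 (10%, 2 h) at 450 nm. Survival = (As−Ab)/(Ac−Ab)×100%; IC50 taken as concentration giving 50% inhibition of proliferation.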

For `COc1ccc(/C=C(/C(=O)N2CCNCC2)c2cc(OC)c(OC)c(OC)c2)cc1O`, in the data set on HCT-116, the IC50 was found to be 0.735 µM. As for `COc1ccc(/C=C(/C(=O)N2CCN(c3ccc(Cl)cc3)CC2)c2cc(OC)c(OC)c(OC)c2)cc1O`, the IC50 is 0.593 µM in the data set with HCT-116, 0.366 µM with A549, 0.753 µM in the data set with SK-MES-1 and 1.11 µM in the data set on AGS.

`COc1ccc(/C=C(/C(=O)N2CCOCC2)c2cc(OC)c(OC)c(OC)c2)cc1O`: the IC50 with HCT-116 was determined as 0.926 µM. The compound `COc1ccc(/C=C(/C(=O)N2CCN(c3ccc(C)cc3)CC2)c2cc(OC)c(OC)c(OC)c2)cc1O[C@H]1O[C@@H](CO)[C@@H](O)[C@@H](O)[C@@H]1O` gave a logD at 24 h in data set [1] of -0.432. Turning to `COc1ccc(/C=C(/C(=O)N2CCSCC2)c2cc(OC)c(OC)c(OC)c2)cc1O`, the IC50 with HCT-116 worked out at 1.15 µM. Regarding `COc1ccc(/C=C(/C(=O)N2CCN(Cc3ccc(Cl)cc3)CC2)c2cc(OC)c(OC)c(OC)c2)cc1O`, in the data set on HCT-116, the IC50 came out at 2.69 µM. For the compound `COc1ccc(/C=C(/C(=O)N2CCN(c3ccc(C)cc3)CC2)c2cc(OC)c(OC)c(OC)c2)cc1O[C@H]1O[C@H](CO)[C@@H](O)[C@H](O)[C@@H]1O`, the logD at 24 h in data set [1] is -0.638. As to `COc1ccc(/C=C(/C(=O)N2CCN(c3ccc([N+](=O)[O-])cc3)CC2)c2cc(OC)c(OC)c(OC)c2)cc1O`, the half-inhibitory concentration (IC50) with HCT-116 stood at 2.77 µM. Same read-out and setting: under `COc1cccc(N2CCN(C(=O)/C(=C/c3ccc(OC)c(O)c3)c3cc(OC)c(OC)c(OC)c3)CC2)c1` stands 1.86 µM; under `COc1ccc(/C=C(/C(=O)N2CCN(Cc3ccc(C)cc3)CC2)c2cc(OC)c(OC)c(OC)c2)cc1O`, 1.98 µM. The same measure, in the same setting: in the case of `COc1ccc(/C=C(/C(=O)N2CCN(c3ccc(C#N)cc3)CC2)c2cc(OC)c(OC)c(OC)c2)cc1O` it was 3.35 µM; in that of `COc1ccc(/C=C(/C(=O)N2CCN(Cc3ccc(F)cc3)CC2)c2cc(OC)c(OC)c(OC)c2)cc1O`, 2.1 µM. For the compound `COc1ccc(/C=C(/C(=O)N2CCN(c3ccc(F)cc3)CC2)c2cc(OC)c(OC)c(OC)c2)cc1O`, the half-maximal inhibitory concentration (IC50) came out at 0.253 µM in the data set with HCT-116, 0.27 µM in the data set on A549, 0.385 µM with SK-MES-1 and 0.531 µM in the data set on AGS. Take `COc1ccc(/C=C\c2cc(OC)c(OC)c(OC)c2)cc1O` [COMBRETASTATIN A4]: the logD at 24 h in data set [1] is 2.14. The IC50 in the data set with SK-MES-1 came out at 0.007 µM; with AGS it was 0.074 µM. Also, the IC50 at 72 h in data set [2] came out at 0.011 µM. Consider `COc1ccc(/C=C(/C(=O)N2CCN(c3ccc(C)cc3)CC2)c2cc(OC)c(OC)c(OC)c2)cc1O[C@H]1O[C@@H](CO)[C@H](O[C@@H]2O[C@H](CO)[C@H](O)[C@H](O)[C@H]2O)[C@@H](O)[C@@H]1O`, for which the logD at 24 h in data set [1] was -0.824. Same read-out and setting: under `COc1ccc(/C=C(/C(=O)N2CCN(c3ccc(C)cc3)CC2)c2cc(OC)c(OC)c(OC)c2)cc1O[C@H]1O[C@@H](CO)[C@H](O)[C@@H](O)[C@@H]1O` stands -0.538. As to `COc1ccc(/C=C(/C(=O)N2CCN(c3ccccc3Cl)CC2)c2cc(OC)c(OC)c(OC)c2)cc1O`, in the data set with HCT-116, the IC50 came out at 1.83 µM. Regarding `COc1ccc(/C=C(/C(=O)N2CCN(Cc3ccccc3C)CC2)c2cc(OC)c(OC)c(OC)c2)cc1O`, the IC50 in the data set on HCT-116 was found to be 2.85 µM. As for `COc1ccc(/C=C(/C(=O)N2CCN(c3ccc(Br)cc3)CC2)c2cc(OC)c(OC)c(OC)c2)cc1O`, the IC50 stood at 0.716 µM with HCT-116, 0.547 µM with A549, 0.803 µM with SK-MES-1 and 1.35 µM in the data set with AGS. Regarding `COc1ccc(/C=C(/C(=O)N2CCN(c3cccc(C)c3)CC2)c2cc(OC)c(OC)c(OC)c2)cc1O`, the IC50 in the data set with HCT-116 was 1.77 µM.

As for `COc1ccc(/C=C(/C(=O)N2CCCC2)c2cc(OC)c(OC)c(OC)c2)cc1O`, the IC50 in the data set on HCT-116 is 2.48 µM. As to `COc1ccc(N2CCN(C(=O)/C(=C/c3ccc(OC)c(O)c3)c3cc(OC)c(OC)c(OC)c3)CC2)cc1`, the IC50 in the data set with HCT-116 came out at 0.941 µM; in the data set with A549 it was 0.657 µM; in the data set with SK-MES-1, 0.605 µM; in the data set on AGS it was 0.882 µM. Regarding `COc1ccc(/C=C(/C(=O)N2CCN(Cc3cccc(C)c3)CC2)c2cc(OC)c(OC)c(OC)c2)cc1O`, the IC50 in the data set with HCT-116 is 3.64 µM. On the same count and under the same terms, under `COc1ccc(/C=C(/C(=O)N2CCS(=O)(=O)CC2)c2cc(OC)c(OC)c(OC)c2)cc1O` stands 1.99 µM. Still for that read-out and setting: under `COc1ccc(/C=C(/C(=O)N2CCN(c3ccccc3C)CC2)c2cc(OC)c(OC)c(OC)c2)cc1O` stands 1.58 µM. Consider `COc1ccc(/C=C(/C(=O)N2CCN(c3ccccc3F)CC2)c2cc(OC)c(OC)c(OC)c2)cc1O`, for which the IC50 in the data set on HCT-116 was 1.38 µM.
